Bioassay records from PubChem.
Gli-Sufu antag – Gli-Sufu pathway antagonism; Sufu-KO-LIGHT fibroblasts, Gli luciferase reporter luminescence; inhibition, % at 5 µM; 340,000 tested, 0.74% active; AID 588413;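 active = inhibition above about 55%, limit read from the data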
Hep lipid drop – hepatic lipid droplet formation modulation | AML12 mouse hepatocytes, oleate lipid droplets, BODIPY imaging | inhibition, % at 6.5 µM | 240,000 tested, 0.4% active | AID 1656;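 active = lipid droplet intensity inhibited by at least 50%, with more than 500 cells counted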
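Test system: AML12 hepatocytes (mouse); reagent: oleate loading, 100 µM; dosing: one dose, 6.5 µM compound; incubation: overnight exposure; signal: fluorescence imaging, 20x objective, two fields per well; read-out basis: % inhibition of corrected integrated BODIPY droplet signal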
697 NFkB inh – inhibitors of the PMA/ionomycin-induced NF-kB reporter in 697 B cells; 697 B-cell NF-kB luciferase reporter, 16 h; inhibition, % at 4 µM; 330,000 tested, 0.33% active; AID 435022; in the data active = inhibition above about 35%
Jurkat NFkB inh – inhibitors of the PMA/ionomycin-induced NF-kB reporter in Jurkat cells; AID 435003; inhibition, % at 4 µM; PMA/ionomycin-induced NF-kB luciferase reporter, luminescence; 330,000 tested, 0.53% active; in the data active = inhibition above about 50%
H9c2 TAG inh – triacylglycerol accumulation inhibition | inhibition, % at 12.5 µM | 230,000 tested, 0.66% active | H9c2 cells, Nile Red lipid (TAG) fluorescence; cells loaded with 200 µM oleic acid;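 active = pattern-corrected inhibition of lipid staining of at least 50% with the nuclear-stain viability signal not falling by more than 50%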
iPSC survival up – enhancers of human iPSC single-cell survival; AID 602274; 360,000 tested, 0.044% active; survival enhancement, % at 20 µM; hiPSC single-cell survival, ATPlite luminescence; 100% = ROCK inhibitor wells, 0% = DMSO; in the data active = survival enhancement above about 18%;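 note: cells exposed to compounds for 16 hours before the ATP read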
Jurkat NFkB conf – lowers PMA/ionomycin-induced NF-kB signal in Jurkat cells. AID 435020. shares compounds with Jurkat NFkB inh. inhibition, % at 4 µM. Jurkat NF-kB luciferase, 16 h. 2,700 tested, 27% active;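 active = inhibition reaching about 45% at 4 µM in either replicate, limit read from the data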
Numbers stand for hits; - = inactive; ? = inconclusive; . = no result shown. Hits are enriched below; roughly 1.8% of the tested compounds scored in any of these assays.

SMILES	Gli-Sufu antag	Hep lipid drop	697 NFkB inh	Jurkat NFkB inh	H9c2 TAG inh	iPSC survival up	Jurkat NFkB conf
COc1ccccc1CNC(=O)C1CCN(S(=O)(=O)c2ccc3c(c2)NC(=O)CO3)CC1	-	-	-	-	.	-	.
C[N+]1(C2CCC3CCCC2C3O)CCCCC1 (stereo unspecified)	-	-	-	-	-	-	.
COc1ccc(C(=O)N/C(=C\c2cn(C)c3ccccc23)C(=O)NCCN2CCOCC2)cc1OC	-	-	-	-	.	-	.
O=S(=O)(Nc1ccc(N2CCOCC2)cc1)c1c(F)cc(F)cc1Br	-	-	-	-	.	-	.
NC(N)=N/N=C/c1ccc(OCc2ccccc2Cl)cc1	-	.	-	63	.	-	-
CCOc1cccc(-c2nnc3n2N=C(c2cc(OC)ccc2OC)CS3)c1	-	-	-	53	-	-	48
CSc1cccc(N2CC(C(=O)NCCC3=CCCCC3)CC2=O)c1 (stereo unspecified)	-	.	-	-	-	-	.
Fc1cccc(F)c1CSc1nc2ccccc2[nH]1	-	-	-	-	-	-	-
CCc1ccc(C(=O)Cn2ncc(Cl)c(Cl)c2=O)cc1	-	.	-	-	-	-	.
CC(=O)Nc1ccc(Cl)cc1C(=O)c1ccc[nH]1	.	.	.	.	-	-	.
O=C(Nc1nc2ccc(S(=O)(=O)N3CCCC3)cc2s1)C1CCCCC1	-	-	-	62	.	-	58
COc1ccc2c(Cn3cnc4cc([N+](=O)[O-])ccc4c3=O)cc(=O)oc2c1	-	-	-	70	-	-	-
CC(CCc1ccccc1)NC(=O)C1CCC1 (stereo unspecified)	-	.	-	-	-	-	.
CC1(C)CC(=O)c2c(O)cc(OCC(=O)Nc3ccc(S(N)(=O)=O)cc3)cc2O1	-	-	-	-	.	-	.
COc1cc2c(c(OC)c1OC)-c1ccc(NC(=O)c3ccccc3)c(=O)cc1[C@@H](NC(C)=O)CC2	-	-	-	-	.	-	-
CCN(CC)c1ccc(/C=N/NC(=O)c2cccc(S(=O)(=O)Nc3ccccc3OC)c2)c(O)c1	84	-	-	59	.	-	55
Cc1ccc2nc(SCC(=O)c3ccccc3)nc(=O)n2c1	-	.	-	-	-	-	-
Fc1ccccc1/C=N/NC(=S)Nc1ccc(Cl)cc1Cl	-	-	-	53	.	-	-
CN(C[C@H](Cc1ccccc1)N(C[C@@H](Cc1cccc2ccccc12)N(CCc1ccccc1)N=O)N=O)N=O	-	-	-	-	-	-	.
CCOc1ccccc1NC(=O)c1cccc(NC(=O)C(C)C)c1	-	-	-	-	.	-	.
COc1ccc(NC(=O)CC(NCc2ccccn2)C(=O)O)cc1 (stereo unspecified)	-	-	-	-	-	-	.
COc1ccc(-c2cc(=Nc3ccc(C(=O)O)cc3)c3cc(C)ccc3o2)cc1	-	-	-	-	-	-	-
CCN(c1ccccc1)S(=O)(=O)c1ccc2c(c1)CC(C)N2C(=O)C1CC1 (stereo unspecified)	-	-	-	-	.	-	.
COc1cc(/C=N/NS(=O)(=O)c2ccc(C)cc2)ccc1OCc1cccc(C(=O)O)c1	-	-	-	62	-	-	-
COc1ccc(C(=O)Nc2cc([N+](=O)[O-])ccc2N2CCN(C)CC2)cc1	-	.	-	-	.	-	.
SMILES	Gli-Sufu antag	Hep lipid drop	697 NFkB inh	Jurkat NFkB inh	H9c2 TAG inh	iPSC survival up	Jurkat NFkB conf
COc1ccc(N2C(=O)CC2(/C=C/c2ccccc2OC)C(=O)NC2CCCC2)cc1 (stereo unspecified)	-	-	-	-	-	-	.
COc1ccc(-c2nc(-c3cccc(C)c3)nc(N3CCN(C)CC3)c2C#N)cc1	-	.	-	51	.	-	-
Cc1ccc(NS(=O)(=O)c2ccc(-c3cnc(C4CC4)o3)cc2)c(C)c1	-	?	-	54	.	-	61
O=C(c1cnn2c(C(F)(F)F)cc(-c3ccccc3)nc12)N1CCCCC1c1cccnc1 (stereo unspecified)	-	-	-	-	-	-	.
O=C(CCc1nc2ccccc2c(=O)[nH]1)OCc1cccc(C(F)(F)F)c1	-	-	-	-	.	-	.
Cc1cc(C)nc(/N=C(\NC(=O)C(C)(C)C)Nc2ccc(F)cc2)n1	-	-	-	-	-	-	.
CN(C)S(=O)(=O)c1ccc(C(=O)NCc2ccc3[nH]c4c(c3c2)CCCC4)cc1	-	-	-	-	-	-	.
O=C(Nc1ccc(S(=O)(=O)N2CCCC2)cc1)c1ccc([N+](=O)[O-])cc1	-	-	-	-	.	-	.
Cc1ccc(S(=O)(=O)CCC(=O)OC(C)c2nnc(-c3cccs3)o2)cc1 (stereo unspecified)	-	.	-	-	-	-	.
